The list is not random: actives were taken first. Their share in the collection is about 2.1%.
PfG6PD inh = PfG6PD (Plasmodium falciparum) enzyme inhibition; PfGluPho enzyme, NADPH resazurin-diaphorase fluorescence; inhibition, % at 20 µM; 350,000 compounds, 0.78% hits; AID 504690;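 active means inhibition reaching at least a set limit at 20 µM in the primary screen, cut at about 59% in these data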
H9c2 protect = protects H9c2 cardiomyocytes from peroxide injury; AID 588492; 360,000 compounds, 0.63% hits; protection from H2O2 cell death, % at 20 µM; H2O2 injury protection, ATPLite, 2 h;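 active means compounds giving at least 50% protection of heart cells from peroxide-induced death in the single-dose screen, raw or plate-pattern-corrected value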
aDG glyco up = alpha-DG glycosylation activation; AID 624168; 360,000 compounds, 0.22% hits; Pro5-aDG cells, alpha-DG glycosylation AlphaScreen (IIH6); 0% Pro5, 100% B10-LARGE cell signal; activation, % at 10 µM;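 active means activation of at least 8% versus controls, or a plate z-score of at least 8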;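 further: Pro5 are CHO cells carrying HIG-tagged alpha-DG that lacks glycosylation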
UCH37 inh = inhibitors of human deubiquitinating enzyme UCH37. inhibition, % (concentration not given with the values). purified proteasome/UCH37, Ub-AMC cleavage fluorescence. Q9Y5K5. 330,000 compounds, 0.33% hits;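 active means mean inhibition over replicate wells above about 20%, limit read from the data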
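Reagent: Ub-AMC substrate; assay system: Proteasome-associated human UCH37 deubiquitinase; controls: no-proteasome and no-compound wells; read-out: % inhibition of Ub-AMC cleavage fluorescence; timing: 30 min preincubation with enzyme, 25 min cleavage at room temperature; signal: AMC fluorescence from Ub-AMC cleavage, excitation 355 nm, emission 460 nm; buffer or medium: Tris-HCl pH 7.4 plus ovalbumin, ATP-MgCl2, DTT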
Beta2AR agonist = activates human beta-2 adrenergic receptor causing internalization | P07550 | Am2.2-beta2AR cells, FAP receptor internalization, flow cytometry | response, % (concentration not given with the values) | 340,000 compounds, 0.43% hits;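 active means response above a set limit, near 3 SD of response in nonfluorescent compounds, cut at about 42% in these data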
Target sequence (P07550 whole entry, looked up): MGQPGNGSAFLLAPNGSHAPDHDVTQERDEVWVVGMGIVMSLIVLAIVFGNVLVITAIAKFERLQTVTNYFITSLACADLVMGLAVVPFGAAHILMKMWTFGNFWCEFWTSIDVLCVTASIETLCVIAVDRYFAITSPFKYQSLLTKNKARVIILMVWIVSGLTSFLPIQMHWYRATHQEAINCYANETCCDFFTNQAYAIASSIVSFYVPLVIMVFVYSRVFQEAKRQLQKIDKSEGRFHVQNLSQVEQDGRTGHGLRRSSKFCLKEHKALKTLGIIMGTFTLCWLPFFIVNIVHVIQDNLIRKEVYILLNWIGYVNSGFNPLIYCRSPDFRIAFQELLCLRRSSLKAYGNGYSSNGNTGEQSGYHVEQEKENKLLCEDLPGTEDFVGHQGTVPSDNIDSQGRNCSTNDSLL
HKDC1 inhibitor = HKDC1 (human) hexokinase inhibition; recombinant HKDC1, G6PDH/diaphorase resazurin coupled fluorescence; 340,000 compounds, 0.16% hits; inhibition, % at 20 µM; Q2TB90;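 active means inhibition above about 35% when tested at 20 µM, limit read from the data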
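Material – in-house recombinant HK5 (HKDC1) enzyme · Quantity – HKDC1 at 5 µg/mL · Buffer or medium – pH 8.0 Tris buffer with 10 mM MgCl2 · Reagent – glucose with 1 mM ATP · Dosing – single 20 µM dose · Times – reaction time 90 min, room temperature, protected from light · Technique – resorufin fluorescence at 613 nm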
PfG6PD confirm = PfG6PD inhibition, single-dose confirmed. shares compounds with PfG6PD inh. AID 504753. 2,400 compounds, 34% hits. recombinant PfGluPho, NADPH-diaphorase-resazurin fluorescence. inhibition, % at 20 µM;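 active means inhibition of at least 50% at 20 µM in any single replicate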
Diaph ctr 10uM = inhibits diaphorase or oxidizes, flagging false PfG6PD hits; shares compounds with PfG6PD inh; diaphorase-coupled resazurin reduction, fluorescence, NADPH 10 uM; inhibition, % at 20 µM; 820 compounds, 39% hits; AID 504862;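 active means average inhibition reaching 50% or more with the compound at 20 µM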;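 further: resorufin red fluorescence formed as diaphorase reduces resazurin using NADPH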
Diaphorase 30uM = inhibits diaphorase or oxidizes, flagging false PfG6PD hits; shares compounds with PfG6PD inh; Diaphorase/resazurin coupled assay, resorufin fluorescence, 30 uM NADPH; inhibition, % at 20 µM; 820 compounds, 29% hits;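 active means inhibition averaging 50% or more, tested at 20 µM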
A number is an active result; i = inactive; nt = not tested or not shown.

SMILES	PfG6PD inh	H9c2 protect	aDG glyco up	UCH37 inh	Beta2AR agonist	HKDC1 inhibitor	PfG6PD confirm	others
CC(C)Cn1c(N)c(C(=O)COC(=O)c2cc(-c3ccco3)nc3ccccc23)c(=O)n(C)c1=O	71.0	i	i	i	i	i	i
COc1ccc(NC(=O)/C(C#N)=C/c2ccc(Br)o2)cc1	i	i	i	i	i	i	nt
O=C(O)c1cccc(N2C(=O)C=CC2=O)c1	75.6	i	i	nt	nt	nt	76.2	Diaph ctr 10uM=i;Diaphorase 30uM=i
CN1CCc2cccc3c2C1Cc1ccc(O)c(O)c1-3 (stereo not drawn)	64	i	i	i	i	i	i
CC(=NNC(=O)Cc1ccccc1[N+](=O)[O-])c1cccnc1	nt	nt	nt	i	nt	nt	nt
COc1ccc(-c2nn(-c3ccccc3)cc2C=NNC(=S)NC(C)C)cc1OC	nt	nt	nt	i	nt	nt	nt
COc1ccc2nc(Cl)c(C=NNc3ccccn3)cc2c1	nt	nt	nt	i	nt	nt	nt
Nc1n[nH]c(=S)n1/N=C1/C(=O)Nc2ccccc21	73.2	i	i	nt	i	i	i
O=C(Nc1nnc(CSCc2ccc(Cl)cc2)s1)c1cccc([N+](=O)[O-])c1	i	i	i	i	i	i	nt
CCOc1cc(C=NNC(=O)c2cc(-c3ccccc3)nc3ccccc23)ccc1O	nt	nt	nt	i	nt	nt	nt
COC(=O)/C(=N/Nc1ccc(C)cc1)N1CCCc2ccccc21	76	i	i	nt	i	i	i
O=C(O)CCS(=O)(=O)c1nc(-c2cccs2)cc(C(F)(F)F)n1	i	i	i	i	i	i	nt
C(=NNc1nc2ccccc2[nH]1)c1cccc2cccnc12	nt	nt	nt	i	nt	nt	nt
CC(=NOC(=O)c1ccc(C(F)(F)F)cc1)c1oc(C)nc1C	nt	nt	nt	i	nt	nt	nt
Cc1ccc(OCC(=O)NN=Cc2ccc(-c3cccc(C(=O)O)c3)o2)c(C)c1	nt	nt	nt	i	nt	nt	nt
COc1ccc(Nc2nnc(SCc3cc(=O)n4ccsc4n3)s2)cc1	82.1	62.7	i	i	i	i	i
COc1cc(C=NNC(=O)c2csc3c2CCCC3)ccc1OCCN1CCOCC1	nt	nt	nt	i	nt	nt	nt
C[C@H](NC(N)=O)C(=O)Nc1ccc(N2CCOCC2)c(S(=O)(=O)Nc2ccc(Cl)cc2)c1	76.2	i	i	i	i	i	58.5	Diaph ctr 10uM=i;Diaphorase 30uM=i
CCOc1ccc(S(=O)(=O)N(CC(=O)NN=Cc2ccc(-c3ccc([N+](=O)[O-])cc3)o2)c2ccccc2)cc1	nt	nt	nt	i	nt	nt	nt
COC(=O)c1c(-c2cccnc2)csc1NC(=O)c1cc(C)on1	62.4	i	i	i	i	i	i
COc1ccccc1N1CCN(/N=C/c2cc(OC)c(O)c(OC)c2)CC1	76	i	i	nt	i	i	i
COC(=O)NC(=S)Nc1ccc(Oc2ccc(Cl)cc2Cl)c(Cl)c1	82	i	i	i	i	i	i
CCOc1ccc(N(CC(=O)N/N=C/c2cc([N+](=O)[O-])ccc2Cl)S(C)(=O)=O)cc1	86.7	i	i	nt	i	i	59.9	Diaph ctr 10uM=71.7;Diaphorase 30uM=i
COc1cccc(C=NNC(=O)c2cnccn2)c1O	nt	nt	nt	i	nt	nt	nt
Cc1sc2nc(CN3CCN(c4ccc(O)cc4)CC3)[nH]c(=O)c2c1C	79	i	i	i	i	i	i
Cc1ccc(S(=O)(=O)N(C)C)cc1NC(=O)CSc1nc2ncc(Cl)cc2[nH]1	66	i	i	i	i	i	52	Diaph ctr 10uM=i;Diaphorase 30uM=i
O=C1NC2(CCCCC2)C(=O)N1N=Cc1ccccc1Br	nt	nt	nt	i	nt	nt	nt
CCCCn1c(SCC(=O)c2ccc3c(c2)NC(=O)CO3)nc2cc(S(N)(=O)=O)ccc21	61	i	i	i	i	i	i
CC(C)=CCC/C(C)=C/C=N/NC(=O)c1ccccc1[N+](=O)[O-]	66.8	i	i	nt	i	i	i

Screening results (PubChem BioAssay)
